The source made the active and inactive calls. No cut-off for these calls is given here.

Test [1] has as its system T1, Chloroquine resistance transporter (Plasmodium falciparum), Q9N623 [K76T].
T1 sequence (whole entry): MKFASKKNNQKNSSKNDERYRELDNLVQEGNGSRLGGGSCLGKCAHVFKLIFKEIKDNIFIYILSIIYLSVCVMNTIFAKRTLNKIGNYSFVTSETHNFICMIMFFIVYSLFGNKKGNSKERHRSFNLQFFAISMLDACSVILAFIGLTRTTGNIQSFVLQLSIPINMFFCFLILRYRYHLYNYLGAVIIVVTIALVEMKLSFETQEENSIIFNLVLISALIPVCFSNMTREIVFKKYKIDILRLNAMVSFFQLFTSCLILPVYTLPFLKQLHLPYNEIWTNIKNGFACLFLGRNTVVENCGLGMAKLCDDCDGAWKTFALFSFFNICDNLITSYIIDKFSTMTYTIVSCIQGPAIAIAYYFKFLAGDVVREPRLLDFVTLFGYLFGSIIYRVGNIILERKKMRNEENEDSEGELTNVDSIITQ
Description: Inhibition of CRT K76T mutant in chloroquine/artemisinin-resistant Plasmodium falciparum NHP4773 assessed as reversal of chloroquine resistance by measuring reduction in chloroquine IC50 at 500 nM relative to chloroquine alone.

Test [2] has the same test system. Description: Inhibition of CRT K76T mutant in chloroquine-resistant Plasmodium falciparum Dd2 isolate MRA-156 assessed as reversal of chloroquine resistance by measuring reduction in chloroquine IC50 at 500 nM relative to chloroquine alone.
For test [3] the test system is unchanged. Description: Inhibition of CRT K76T mutant in chloroquine/artemisinin-resistant Plasmodium falciparum ARS233 assessed as reversal of chloroquine resistance by measuring reduction in chloroquine IC50 at 500 nM relative to chloroquine alone.
Test [4] can be described thus: Resistance index, ratio of chloroquine IC50 for intermediate chloroquine-resistant Plasmodium falciparum 7G8 isolate MRA-154 CRT SVMNT haplotype mutant to chloroquine IC50 for chloroquine-sensitive Plasmodium falciparum 3D7 isolate MRA-102 at 500 nM. The essentials: (§1)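 Chloroquine IC50 was measured with the chemoreversal agent fixed at 500 nM in K1 or 7G8 and in sensitive 3D7 (means, n = 3). The resistance ratio is the chloroquine IC50 in K1 or 7G8 divided by the chloroquine IC50 in 3D7.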

In test [5] the test system is Plasmodium falciparum. Description: Intrinsic antimalarial activity against intermediate chloroquine-resistant Plasmodium falciparum 7G8 isolate MRA-154 harboring CRT SVMNT haplotype mutant assessed as reduction in parasite viability at 500 nM. The class given is functional, organism-based.
The subject of test [6] is Plasmodium falciparum K1. Description: Inhibition of CRT CVIET haplotype mutant in chloroquine-resistant Plasmodium falciparum K1 isolate MRA-159 assessed as reversal of chloroquine resistance by measuring reduction in chloroquine IC50 at 500 nM relative to chloroquine alone.
The subject of test [7] is Plasmodium falciparum. The experiment in a line: Intrinsic antimalarial activity against chloroquine-resistant Plasmodium falciparum Dd2 isolate MRA-156 harboring CRT K76T mutant assessed as reduction in parasite viability at 500 nM. The class given is functional, organism-based.
Test [8] can be described thus: Resistance index, ratio of chloroquine IC50 for chloroquine-resistant Plasmodium falciparum K1 isolate MRA-159 CRT CVIET haplotype mutant to chloroquine IC50 for chloroquine-sensitive Plasmodium falciparum 3D7 isolate MRA-102 at 500 nM. The essentials: as §1
In test [9] the test system is Plasmodium falciparum. Description: Intrinsic antimalarial activity against chloroquine-sensitive Plasmodium falciparum 3D7 isolate MRA-102 assessed as reduction in parasite viability at 500 nM. The class given is functional, organism-based.
The test system of test [10] is Plasmodium falciparum. Description: Intrinsic antimalarial activity against chloroquine-sensitive Plasmodium falciparum HB3 isolate MRA-155 assessed as reduction in parasite viability at 500 nM. The class given is functional, organism-based.
In test [11] the test system is Plasmodium falciparum. Description: Potentiation of chloroquine-induced antimalarial activity against chloroquine-sensitive Plasmodium falciparum HB3 isolate MRA-155 assessed as reduction in chloroquine IC50 at 500 nM relative to chloroquine alone. The class given is functional.
Test [12] relates to Plasmodium falciparum. The experiment in a line: Intrinsic antimalarial activity against chloroquine/artemisinin-resistant Plasmodium falciparum NHP4773 harboring CRT K76T mutant assessed as reduction in parasite viability at 500 nM. The class given is functional, organism-based.
Test [13] deals with T1, Chloroquine resistance transporter (Plasmodium falciparum), Q9N623 [K76T]. The experiment in a line: Inhibition of CRT K76T mutant in chloroquine/artemisinin-resistant Plasmodium falciparum ARS272 assessed as reversal of chloroquine resistance by measuring reduction in chloroquine IC50 at 500 nM relative to chloroquine alone.
Test [14] has as its system Plasmodium falciparum. Description: Potentiation of chloroquine-induced antimalarial activity against chloroquine-sensitive Plasmodium falciparum 3D7 isolate MRA-102 assessed as reduction in chloroquine IC50 at 500 nM relative to chloroquine alone. The class given is functional.
In test [15] the test system is Plasmodium falciparum. The experiment in a line: Intrinsic antimalarial activity against chloroquine-resistant Plasmodium falciparum NHP4559 harboring CRT K76T mutant assessed as reduction in parasite viability at 500 nM. The class given is functional, organism-based.
In test [16] the test system is Plasmodium falciparum K1. The experiment in a line: Inhibition of CRT CVIET haplotype mutant in Plasmodium falciparum K1 isolate MRA-159 infected in erythrocytes assessed as chloroquine-coumarin probe accumulation at 10 uM after 10 hrs by Hoechst 33342 staining based flow cytometry (reference value: 35.57 +/- 3.84%). The class given is cell-based. The arrangement: scale not given: the % may be the effect or the level left. The essentials: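 Infected erythrocyte cultures at 2.5% hematocrit and 7–12% parasitemia, synchronized to late-ring/early-trophozoite stage, were incubated with chloroquine-coumarin probe plus test agent for 10 h at 37 C. Cells were then washed, resuspended in PBS and read by flow cytometry (405 nm excitation, 450/50 filter). Hoechst-stained duplicate wells set parasitemia. Uptake = % infected erythrocytes fluorescent. Controls: PBS (negative), desipramine and parent compound (positive). ≥3 independent experiments; mean ± SEM.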
(In general: In flow cytometry, cells or beads pass a laser one at a time.)

The subject of test [17] is Plasmodium falciparum 7G8. The experiment in a line: Inhibition of CRT SVMNT haplotype mutant in intermediate chloroquine-resistant Plasmodium falciparum 7G8 isolate MRA-154 t assessed as reversal of chloroquine resistance by measuring reduction in chloroquine IC50 at 500 nM relative to chloroquine alone.
Test [18] concerns Plasmodium falciparum. The experiment in a line: Intrinsic antimalarial activity against chloroquine/artemisinin-resistant Plasmodium falciparum ARS233 harboring CRT K76T mutant assessed as reduction in parasite viability at 500 nM. The class given is functional, organism-based.
Test [19] has as its system Plasmodium falciparum. The experiment in a line: Intrinsic antimalarial activity against chloroquine/artemisinin-resistant Plasmodium falciparum ARS272 harboring CRT K76T mutant assessed as reduction in parasite viability at 500 nM. The class given is functional, organism-based.
The subject of test [20] is T1, Chloroquine resistance transporter (Plasmodium falciparum), Q9N623 [K76T]. Description: Inhibition of CRT K76T mutant in chloroquine-resistant Plasmodium falciparum NHP4559 assessed as reversal of chloroquine resistance by measuring reduction in chloroquine IC50 at 500 nM relative to chloroquine alone.
Test [21] has as its system Plasmodium falciparum. Description: Intrinsic antimalarial activity against chloroquine-resistant Plasmodium falciparum K1 isolate MRA-159 harboring CRT CVIET haplotype mutant assessed as reduction in parasite viability at 500 nM. The class given is functional, organism-based.

For `NCC(CCN1CCC(O)CC1)(c1ccccc1)c1ccccc1`, the Ratio IC50 is 0.94 in test [1]; 0.91 in [2]; 0.9 in test [3]; 5.3 in [4]; 0.74 in test [6]; 13.4 in test [8]. For the same compound, the “Ratio IC50” value was found to be 0.99 in test [11]; 0.93 in test [13]; 1.13 in test [14]; 0.98 in [17]; 0.95 in test [20]. The result in test [5], in test [7], in [9], in [10], in test [12] and in test [15] was inactive. Moreover, the outcome in test [18], in test [19] and in test [21] was inactive. For the same compound, the Activity in [16] was 64.8%.

As to `N#CC(CCN1CCC(O)CC1)(c1ccccc1)c1ccccc1`, the outcome in test [5], in [7], in [9], in test [10], in test [12] and in [15] was inactive. Besides, the result in test [18], in [19] and in test [21] was inactive. For the same compound, the Activity in test [16] was 63.9%.

As to `CC(C)(C)OC(=O)N1CCCC(N)C1` (stereo unspecified), the result in test [5], in [7], in test [9], in [10], in test [12] and in [15] was inactive. For the same compound, the result in test [18], in [19] and in test [21] was inactive. The Activity in test [16] was found to be 52.2%.

For the compound `Ic1ccccc1CN[C@@H]1C2CCN(CC2)[C@@H]1Cc1ccccc1` (relative stereo), the outcome in test [5], in test [7], in test [9], in test [10], in test [12] and in test [15] was inactive. Further, the result in test [18], in test [19] and in test [21] was inactive. For the same compound, the Activity in [16] came to 25.8%.

In the case of `NC(=O)C(CCN1CCC(O)CC1)(c1ccccc1)c1ccccc1`, the result in test [5], in [7], in [9], in test [10], in test [12] and in test [15] was inactive. Also, the result in test [18], in [19] and in [21] was inactive. Besides, the Activity in [16] stood at 51.3%.

`N[C@@H]1C2CCN(CC2)[C@@H]1Cc1ccccc1` (relative stereo): the result in test [5], in test [7], in [9], in [10], in test [12] and in test [15] was inactive. Also, the result in test [18], in [19] and in test [21] was inactive. The Activity in test [16] worked out at 40.1%.

On to `N#CC(CCBr)(c1ccccc1)c1ccccc1`, for which the result in test [5], in test [7], in test [9], in test [10], in test [12] and in test [15] was inactive. Besides, the result in [18], in [19] and in test [21] was inactive. Moreover, the Activity in test [16] was found to be 29.6%.

With `O=C1Cc2ccccc2Sc2ccccc21`, the result in test [5], in [7], in test [9], in test [10], in [12] and in [15] was inactive. In addition, the outcome in test [18], in test [19] and in test [21] was inactive. Further, the Activity in test [16] stood at 50.7%.

Consider `NC(=O)C(CCN1CCN(c2ccc(F)cc2)CC1)(c1ccccc1)c1ccccc1`, for which the result in [5], in test [7], in test [9], in [10], in test [12] and in test [15] was inactive. For the same compound, the result in [18], in [19] and in test [21] was inactive. For the same compound, the Activity in test [16] amounted to 57.7%.

With `O=C1/C(=C/c2ccccc2)N2CCC1CC2`, the result in [5], in [7], in [9], in test [10], in test [12] and in [15] was inactive. The outcome in test [18], in [19] and in test [21] was inactive. Also, the Activity in [16] was determined as 39%.

Values taken from ChEMBL document CHEMBL4428038, “Overcoming chloroquine resistance in malaria: Design, synthesis and structure-activity relationships of novel chemoreversal agents” (Eur J Med Chem, 2016).
